Screening results deposited in PubChem BioAssay by several laboratories.
In the library only some 1.8% were active in any assay of this set; here they are far more common.
PTPN22 inh 2 = LYP (human) phosphatase inhibition; Q9Y2R2; recombinant LYP catalytic domain, DiFMUP fluorescence; inhibition, % at 2 µM; actives 0.21% (n = 96,000); AID 640;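 active means inhibition at 2 µM at or above a set limit, the screen mean plus 3 SD, cut at about 24% in these data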
Rev-RRE block = disrupts HIV-1 Rev binding to RRE RNA | inhibition, % at 8 µM | AID 704 | actives 0.79% (n = 97,000) | Rev peptide-RRE RNA binding, FRET | P05866;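 active means inhibition above the screen-wide mean plus 3 SD, cut at about 35% in these data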
Target sequence (P05866 whole entry, looked up): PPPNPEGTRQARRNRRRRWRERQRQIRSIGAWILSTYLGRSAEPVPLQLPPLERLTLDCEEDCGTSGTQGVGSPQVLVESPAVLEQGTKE
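Assay system: labelled RRE RNA duplex and labelled Rev peptide / Medium: HEPES pH 7.5 salt buffer with EDTA / Reagent: labelled Rev peptide / Schedule: 5 + 15 min at 25 °C / Signal: FRET, excitation 480 nm, emission 540 nm donor and 671 nm acceptor / Benchmarks: DMSO and neomycin B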
PTPN22 act = LYP (human) phosphatase activation. Q9Y2R2. recombinant LYP, DiFMUP fluorescence; 0 = plate median, 100 = signal doubled. activation, % at 2 µM. actives 0.11% (n = 96,000);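 active means activation at 2 µM above a set limit, the mean plus 5 SD, cut at about 37% in these data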
EphB4 antag = blocks human EphB4 binding to ephrin-B2. inhibition, % at 7 µM. EphB4 LBD / TNYL-RAW-Alexa532 peptide, fluorescence polarization. actives 0.15% (n = 97,000). P54760. AID 720;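 active means inhibition above the screen-wide mean inhibition plus 3 SD, cut at about 15% in these data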
PLK1 inh = blocks human PLK1 kinase activity | AID 619 | inhibition, % at 10 µM | recombinant PLK1 kinase, TR-FRET peptide phosphorylation | actives 0.53% (n = 97,000) | P53350;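 active means inhibition of 50% or more in the single-concentration screen; inactive means inhibition below 50%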
PLK1 PBD inh = inhibitors of human Plk1 polo box domain binding | P53350 | Plk1 PBD phosphopeptide binding, fluorescence polarization | inhibition, %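 (tested at about 20 µM)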 | actives 0.13% (n = 97,000) | AID 693; in the data active means inhibition above about 34%, passing the limit was not always enough
PTPN22 act conf = confirmation of human LYP phosphatase activators. Recombinant LYP, DIFMUP fluorescence, activation; zero set by plate's median compound well. activation, % at 2 µM. shares compounds with PTPN22 act. 100 tested, under 10 active; call rule not given here
Of the large screens only hits and unclear results are named; the others gave an inactive call (follow-up assays come after a bar, where shown).

CCOC(=O)c1cccc(NC(=O)CN(c2ccc(C)cc2)S(=O)(=O)c2c(C)n[nH]c2C)c1	none
N#CC1=C(N)Oc2cc(Nc3ccccc3)ccc2C1c1ccncc1 (stereo not drawn)	none
CCOCC(=O)Nc1nnc(COCC)s1	none
CC(C(=O)NC1CCCC1)N(Cc1ccc2c(c1)OCO2)C(=O)c1snc(C(N)=O)c1N (stereo not drawn)	PTPN22 act 42 | PTPN22 act conf inactive
CCOC(=O)c1nnc(-c2cccs2)nc1NC(C)C	none
Clc1ccc(COn2nnc3ccccc32)c(Cl)c1	none
O=C(COC(=O)c1cccc(C(=O)OCC(=O)c2ccc(Br)cc2)n1)c1ccc(Br)cc1	PTPN22 act 41 | PTPN22 act conf inactive
OCCNc1nc(SCc2ccccc2)nc2sc3c(c12)CCC3	none
Cc1oc(-c2cccc(Cl)c2)nc1CN1CCC(C(=O)NCCCN2CCCC2=O)CC1	none
CCc1ccc(C(=O)COC(=O)c2ccc(-c3nnc(-c4ccccc4)o3)cc2)cc1	none
COc1ccc(NC(C)=O)cc1NC(=O)CCn1c(=O)sc2ccccc21	PTPN22 act 40 | PTPN22 act conf inactive
CN(C)c1nc(Oc2ccc(=O)[nH]n2)nc(N2CCCCC2)n1	none
COC(=O)C1=C(C)NC(=O)CC1c1cc(Br)ccc1F (stereo not drawn)	PTPN22 act 38 | PTPN22 act conf inactive
CCOc1ccc(S(=O)(=O)N(CC(=O)O)c2ccc(C)cc2)cc1	PTPN22 act 38 | PTPN22 act conf inactive
O=C(CCCC(=O)N(CC(=O)NC1CCCC1)Cc1ccc(F)cc1)Nc1ccccn1	PTPN22 act 38 | PTPN22 act conf inactive
O=C(COc1ccc(Br)cc1CO)Nc1ccccc1F	PTPN22 act 38 | PTPN22 act conf inactive
CC(=O)Nc1sc2c(c1C(N)=O)CCCC2	PTPN22 act 45 | PTPN22 act conf inactive
COC(=O)c1ccc(C)c(NS(=O)(=O)c2ccc3c(c2)OCCO3)c1	PTPN22 act 42 | PTPN22 act conf inactive
